From PubChem BioAssay
The source made the active and inactive calls.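 How the source made its calls, unless noted: active means calcium signal ratio cut to more than 3 SD under the fully stimulated control mean yet still positive, in both repeats and the primary screen; inactive means the rest.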

Target: Short transient receptor potential channel 4 (Mus musculus) (UniProt Q9QUQ5)
Experiment: blockers of DAMGO-evoked TRPC4 calcium flux – cell-based, Fluo4, HEK293 TRPC4beta/mu-opioid, confirmation (AID 2636;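 active means calcium signal cut by more than 3 SD below the full-agonist control yet still positive, in both repeats and the earlier primary screen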)
Settings: at 10 µM; stronger effect = higher value
Summary of the method: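 Assay system: HEK293 cells stably co-expressing mouse TRPC4beta and mu-opioid receptor / Also added: DAMGO agonist, submaximal followed by maximal addition / Compound dosing: single final compound concentration of 10 µM / Times: compound pre-incubation 110 s before DAMGO / Detection: Fluo4 calcium flux fluorescence, kinetic read / Replicates: duplicate wells for each compound, averaged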

Sequence of Short transient receptor potential channel 4 (Mus musculus) (Q9QUQ5 whole entry, looked up): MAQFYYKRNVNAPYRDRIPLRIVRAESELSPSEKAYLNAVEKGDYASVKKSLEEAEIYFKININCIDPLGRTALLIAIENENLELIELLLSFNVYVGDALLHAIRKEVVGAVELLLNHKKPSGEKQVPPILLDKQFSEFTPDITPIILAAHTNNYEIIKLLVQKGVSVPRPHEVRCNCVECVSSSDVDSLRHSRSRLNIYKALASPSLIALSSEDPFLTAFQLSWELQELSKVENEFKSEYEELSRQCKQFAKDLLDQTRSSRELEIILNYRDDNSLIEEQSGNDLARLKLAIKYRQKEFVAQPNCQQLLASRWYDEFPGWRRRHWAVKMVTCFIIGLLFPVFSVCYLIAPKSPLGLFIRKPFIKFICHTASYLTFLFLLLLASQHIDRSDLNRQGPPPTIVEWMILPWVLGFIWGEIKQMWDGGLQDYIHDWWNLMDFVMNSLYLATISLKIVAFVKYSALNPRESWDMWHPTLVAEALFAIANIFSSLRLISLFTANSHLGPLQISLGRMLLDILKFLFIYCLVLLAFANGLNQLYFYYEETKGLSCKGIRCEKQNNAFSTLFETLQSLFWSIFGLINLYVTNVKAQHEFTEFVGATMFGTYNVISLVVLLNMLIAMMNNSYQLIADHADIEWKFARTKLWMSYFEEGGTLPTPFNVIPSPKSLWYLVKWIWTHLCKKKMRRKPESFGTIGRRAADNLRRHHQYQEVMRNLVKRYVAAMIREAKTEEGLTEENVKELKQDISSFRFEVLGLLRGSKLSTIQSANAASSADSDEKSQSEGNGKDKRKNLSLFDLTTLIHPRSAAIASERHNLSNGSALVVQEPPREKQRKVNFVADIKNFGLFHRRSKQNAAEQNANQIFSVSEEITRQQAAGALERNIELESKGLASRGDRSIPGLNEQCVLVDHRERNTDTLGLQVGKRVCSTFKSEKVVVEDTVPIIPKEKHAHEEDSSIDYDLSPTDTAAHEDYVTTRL

inhibition, active:
CCC(O)(c1ccc(OC)cc1)C(CN1CCOCC1)c1ccccc1 (stereo not given) 92%
COc1ccc(Nc2cc(C)nc3ccc(OC)cc23)cc1 91%
CN(C)C(CNC(=O)c1ccccc1OCc1ccc(Cl)cc1)c1ccco1 (stereo not given) 84%
COc1ccc(-c2csc(NC(=O)Cc3cccc4ccccc34)c2C(=O)O)cc1 90%
CC1CCN(C(C)C(=O)Nc2ccccc2-c2ccccc2)CC1 (stereo not given) 82%
O=c1c2ccccc2nc(SCc2ccccc2)n1CC1CCCO1 (stereo not given) 54%
CC(=O)Nc1cccc(C(=O)NCC2(N3CCCCC3)CCCCC2)c1 89%
Cc1ccn2cc(CCNC(=O)c3ccc(Br)o3)nc2c1 89%
CCOc1ccc2ccccc2c1CNCCc1ccc(S(N)(=O)=O)cc1 92%
CCc1cccc(OCC(=O)Nc2ccc(C(=O)O)cc2NC(=O)COc2cccc(CC)c2)c1 93%
COc1ccc(CN2CCN(C(=O)c3ccc(F)cc3)CC2)c(OC)c1 93%
CCOc1ccc(Br)cc1/C=N/O 90%
CCC1CCCCN1Cc1nc2c(c(=O)n(C)c(=O)n2C)n1Cc1ccccc1 (stereo not given) 74%
O=C(c1ccc2c(c1)OCO2)C1CCCN(Cc2ccccc2OC(F)F)C1 (stereo not given) 89%
O=C(Nc1ccccc1N1CCN(C(=O)c2ccccc2)CC1)c1ccc(Br)o1 82%
Cc1ccc(C(=O)C2=C(O)C(=O)N(Cc3cccnc3)C2c2ccc(Cl)c(Cl)c2)o1 (stereo not given) 90%
Cc1cccc(CCN(C(=O)c2snc(C(N)=O)c2N)C(C(=O)NCC2CCCO2)c2ccc(F)cc2)c1 (stereo not given) 74%
Cc1ccc(NC(=O)c2cc(N3C(=O)C=CC3=O)ccc2N2CCOCC2)cc1 91%
Fc1ccccc1Sc1ccccc1CNC1=NCCN1 93%
CC(C)C(NC(=O)c1ccc(C(C)(C)C)cc1)C(=O)NCC(c1ccccc1)N(C)C (stereo not given) 82%
COCCn1c(SCC(=O)c2ccccc2)nc2ccccc2c1=O 91%
COc1ccc(SC[C@H](Cc2ccccc2)N2CCN(C)CCC2=O)cc1 95%
O=C(CCCSc1nc2ccccc2[nH]1)NCc1ccccc1Cl 88%
CCOC(=O)C1(Cc2ccccc2)CCN(CC2CC=CCC2)CC1 (stereo not given) 93%
CCn1c(NCc2c[nH]c3ccccc23)nc2ccccc21 89%
COc1ccc(C(CNC(=O)c2oc3ccc(F)cc3c2C)N2CCCCC2)cc1 (stereo not given) 98%
CCC(=O)N1CCc2cc(S(=O)(=O)NCCN3CCCCC3CC)ccc21 (stereo not given) 94%
Nc1cc(N2CCCCC2)c([N+](=O)[O-])cc1Cl 88%
Cc1c(CCOC(=O)c2cccc([N+](=O)[O-])c2)sc[n+]1CC(=O)c1ccccc1 88%
CCOc1cc(CNCCCN2CCOCC2)cc(Br)c1OCc1ccccc1Cl 77%
Cc1ccc(Sc2ccc(CO)cc2[N+](=O)[O-])cc1 98%
CC1CCc2c(sc(/N=C/N(C)C)c2C#N)C1 (stereo not given) 78%
COc1ccccc1N1CCN(CC(C)N(C(=O)C2CCCCC2)c2ccccn2)CC1 (stereo not given) 93%
CCN(CC)c1ncnc2scc(C3COc4ccccc4O3)c12 (stereo not given) 86%
COc1ccc(Sc2nc(-c3ccccc3)ncc2C(=O)O)cc1 48%
Cc1cccc(CN2CCCC(C(=O)Nc3ccccc3Oc3cccnc3)C2)c1 (stereo not given) 92%
Cn1nnnc1SCCNCc1ccccc1OCc1ccc(Cl)cc1 88%
O=C(C[n+]1cccc(CNC(=O)c2ccc(OC(F)F)cc2)c1)Nc1ccc(SC(F)F)cc1 94%

outcome, inactive:
Cc1ccc(C(C)(C)C)cc1S(=O)(=O)Nc1nc2ccccc2nc1Cl
Cc1ccc(Cn2c(Cc3ccccc3)nc3ccccc32)cc1

Target: Short transient receptor potential channel 4 (Mus musculus) (UniProt Q9QUQ5)
Experiment: blockers of DAMGO-evoked TRPC4 calcium flux – cell-based, second round, Fluo4, HEK293 TRPC4beta/mu-opioid, 1 µM, confirmation (AID 2637);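 on inhibition: percent of integrated ratio relative to wells lacking test compound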
Settings: at 1 µM; stronger effect = higher value
Summary of the method: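 Test system: HEK293 stable line co-expressing TRPC4beta and mu-opioid receptor | Probe or stimulus: Sequential submaximal then maximal DAMGO stimulation | Dosing: 1 µM single point | Timing: Fluo4 loading 45 min at room temperature, compound 110 s | Signal: Fluo4 calcium fluorescence, kinetic real-time read after baseline | Controls: ECmax and compound-free wells | Repeats: Duplicates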

inhibition, active:
CCC(O)(c1ccc(OC)cc1)C(CN1CCOCC1)c1ccccc1 (stereo not given) 52%
CN(C)C(CNC(=O)c1ccccc1OCc1ccc(Cl)cc1)c1ccco1 (stereo not given) 62%
CC1CCN(C(C)C(=O)Nc2ccccc2-c2ccccc2)CC1 (stereo not given) 36%
COc1ccc(CN2CCN(C(=O)c3ccc(F)cc3)CC2)c(OC)c1 57%
O=C(Nc1ccccc1N1CCN(C(=O)c2ccccc2)CC1)c1ccc(Br)o1 57%
Cc1cccc(CCN(C(=O)c2snc(C(N)=O)c2N)C(C(=O)NCC2CCCO2)c2ccc(F)cc2)c1 (stereo not given) 68%
Cc1ccc(NC(=O)c2cc(N3C(=O)C=CC3=O)ccc2N2CCOCC2)cc1 38%
Fc1ccccc1Sc1ccccc1CNC1=NCCN1 68%
CC(C)C(NC(=O)c1ccc(C(C)(C)C)cc1)C(=O)NCC(c1ccccc1)N(C)C (stereo not given) 70%
COCCn1c(SCC(=O)c2ccccc2)nc2ccccc2c1=O 48%
COc1ccc(SC[C@H](Cc2ccccc2)N2CCN(C)CCC2=O)cc1 40%
O=C(CCCSc1nc2ccccc2[nH]1)NCc1ccccc1Cl 46%
CCC(=O)N1CCc2cc(S(=O)(=O)NCCN3CCCCC3CC)ccc21 (stereo not given) 59%
Nc1cc(N2CCCCC2)c([N+](=O)[O-])cc1Cl 42%
Cc1ccc(Cn2c(Cc3ccccc3)nc3ccccc32)cc1 64%
COc1ccccc1N1CCN(CC(C)N(C(=O)C2CCCCC2)c2ccccn2)CC1 (stereo not given) 52%
Cn1nnnc1SCCNCc1ccccc1OCc1ccc(Cl)cc1 45%

outcome, inactive:
COc1ccc(Nc2cc(C)nc3ccc(OC)cc23)cc1
Cc1ccc(C(C)(C)C)cc1S(=O)(=O)Nc1nc2ccccc2nc1Cl
COc1ccc(-c2csc(NC(=O)Cc3cccc4ccccc34)c2C(=O)O)cc1
O=c1c2ccccc2nc(SCc2ccccc2)n1CC1CCCO1 (stereo not given)
CC(=O)Nc1cccc(C(=O)NCC2(N3CCCCC3)CCCCC2)c1
Cc1ccn2cc(CCNC(=O)c3ccc(Br)o3)nc2c1
CCOc1ccc2ccccc2c1CNCCc1ccc(S(N)(=O)=O)cc1
CCc1cccc(OCC(=O)Nc2ccc(C(=O)O)cc2NC(=O)COc2cccc(CC)c2)c1
CCOc1ccc(Br)cc1/C=N/O
CCC1CCCCN1Cc1nc2c(c(=O)n(C)c(=O)n2C)n1Cc1ccccc1 (stereo not given)
O=C(c1ccc2c(c1)OCO2)C1CCCN(Cc2ccccc2OC(F)F)C1 (stereo not given)
Cc1ccc(C(=O)C2=C(O)C(=O)N(Cc3cccnc3)C2c2ccc(Cl)c(Cl)c2)o1 (stereo not given)
CCOC(=O)C1(Cc2ccccc2)CCN(CC2CC=CCC2)CC1 (stereo not given)
CCn1c(NCc2c[nH]c3ccccc23)nc2ccccc21
COc1ccc(C(CNC(=O)c2oc3ccc(F)cc3c2C)N2CCCCC2)cc1 (stereo not given)
Cc1c(CCOC(=O)c2cccc([N+](=O)[O-])c2)sc[n+]1CC(=O)c1ccccc1
CCOc1cc(CNCCCN2CCOCC2)cc(Br)c1OCc1ccccc1Cl
Cc1ccc(Sc2ccc(CO)cc2[N+](=O)[O-])cc1
CC1CCc2c(sc(/N=C/N(C)C)c2C#N)C1 (stereo not given)
CCN(CC)c1ncnc2scc(C3COc4ccccc4O3)c12 (stereo not given)
COc1ccc(Sc2nc(-c3ccccc3)ncc2C(=O)O)cc1
Cc1cccc(CN2CCCC(C(=O)Nc3ccccc3Oc3cccnc3)C2)c1 (stereo not given)
O=C(C[n+]1cccc(CNC(=O)c2ccc(OC(F)F)cc2)c1)Nc1ccc(SC(F)F)cc1
